What was measured:
Norwalk virus = test: Antiviral activity against Norwalk virus infected in human HG23 cells assessed as inhibition of viral replication after 24 hrs by qRT-PCR; assay type: functional; conditions: HG23, 24 h, read-out: ED50 (the source's name)
In short: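 HG23 cells (Norwalk virus replicon-bearing), one day old at 80–90% confluence, exposed to graded compound levels from 0 (mock-DMSO) to 10 µM. NV genome quantified by qRT-PCR; ED50 for genome levels taken at 24 h post-treatment. Values averaged over at least two independent experiments, mean ± standard deviation.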

[1] = Cytotoxicity against human HG23 cells after 48 hrs; assay type: cell-based; conditions: read-out: TD50
In short: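 Replicon-harboring HG23 cells exposed to graded compound levels from 0 (mock-DMSO) to 320 µM for 48 h. Viability read with a commercial cell cytotoxicity assay kit, and the median toxic dose (TD50) was calculated from it.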

Compound	EC50 (Norwalk virus)	CC50 at 48 h [1]
CCN1CCN(Cc2cccc(Oc3ccccc3)c2)S1(=O)=O	> 10 µM	–
CC(C)Oc1ccc(CN2CCNS2(=O)=O)cc1	> 10 µM	–
O=C(O)CCCN1CCN(Cc2cccc(Oc3ccccc3)c2)S1(=O)=O	> 10 µM	–
O=S1(=O)NCCN1Cc1cccc(Oc2ccc(F)cc2)c1	> 10 µM	98 µM
O=S1(=O)N(Cc2ccc(F)cc2)CCN1Cc1cccc(Oc2ccccc2)c1	> 10 µM	–
O=S1(=O)NCCN1Cc1cccc(O)c1	> 10 µM	–
O=S1(=O)N(CCN2CCOCC2)CCN1Cc1cccc(Oc2ccccc2)c1	–	49 µM
O=S1(=O)NCCN1Cc1cccc(OC(F)(F)F)c1	> 10 µM	–
O=S1(=O)NCCN1Cc1ccc(Cl)cc1	> 10 µM	–
O=S1(=O)NCCN1Cc1ccc(Oc2ccccc2)cc1	5.8 µM	57 µM
NC(=O)CN1CCN(Cc2cccc(Oc3ccccc3)c2)S1(=O)=O	> 10 µM	–
O=C(O)CN1CCN(Cc2cccc(Oc3ccccc3)c2)S1(=O)=O	7.8 µM	48 µM
O=C(O)c1ccc(CN2CCN(Cc3cccc(Oc4ccccc4)c3)S2(=O)=O)cc1	> 10 µM	–
O=S1(=O)N(CCN2CCCCC2)CCN1Cc1cccc(Oc2ccccc2)c1	4.3 µM	9.8 µM
CN1CCN(Cc2cccc(Oc3ccccc3)c2)S1(=O)=O	> 10 µM	–
O=C(O)CCN1CCN(Cc2cccc(Oc3ccccc3)c2)S1(=O)=O	> 10 µM	–
CCCc1ccc(CN2CCNS2(=O)=O)cc1	> 10 µM	–
COC(=O)CN1CCN(Cc2cccc(Oc3ccccc3)c2)S1(=O)=O	> 10 µM	–
COC(=O)CCCCCCN1CCN(Cc2cccc(Oc3ccccc3)c2)S1(=O)=O	> 10 µM	–
N#CCN1CCN(Cc2cccc(Oc3ccccc3)c2)S1(=O)=O	> 10 µM	–
COC(=O)CCCN1CCN(Cc2cccc(Oc3ccccc3)c2)S1(=O)=O	> 10 µM	–
CCCOc1ccc(CN2CCNS2(=O)=O)cc1	5.2 µM	96 µM
CC(C)(C)OC(=O)N1CCN(Cc2cn(Cc3ccccc3)nn2)S1(=O)=O	> 10 µM	–

Compound	EC50 (Norwalk virus)	CC50 at 48 h [1]
CSc1ccc(CN2CCNS2(=O)=O)cc1	> 10 µM	–
O=C(O)CCCCN1CCN(Cc2cccc(Oc3ccccc3)c2)S1(=O)=O	6.1 µM	100 µM
O=S1(=O)NCCN1Cc1ccc(OCc2ccccc2)cc1	9.8 µM	159 µM
CC(C)Cc1ccc(CN2CCNS2(=O)=O)cc1	9.7 µM	–
COC(=O)CCN1CCN(Cc2cccc(Oc3ccccc3)c2)S1(=O)=O	> 10 µM	–
CCCCc1ccc(CN2CCNS2(=O)=O)cc1	> 10 µM	–
COc1cccc(CN2CCNS2(=O)=O)c1	> 10 µM	–
COC(=O)CCCCN1CCN(Cc2cccc(Oc3ccccc3)c2)S1(=O)=O	9.7 µM	46 µM
O=S1(=O)NCCN1Cc1cn(Cc2ccccc2)nn1	> 10 µM	–
O=C(O)CCCCCCN1CCN(Cc2cccc(Oc3ccccc3)c2)S1(=O)=O	> 10 µM	–
CCOc1ccc(CN2CCNS2(=O)=O)cc1	> 10 µM	–
O=S1(=O)NCCN1CC1CCCN(Cc2ccccc2)C1 (configuration not stated)	> 10 µM	–
O=S1(=O)NCCN1Cc1cccc(Oc2ccccc2)c1	4.1 µM	50 µM
O=S1(=O)NCCN1Cc1ccc(OC(F)(F)F)cc1	> 10 µM	–
O=S1(=O)NCCN1Cc1cccc(OCc2ccccc2)c1	5.2 µM	18 µM
COC(=O)c1ccc(CN2CCN(Cc3cccc(Oc4ccccc4)c3)S2(=O)=O)cc1	> 10 µM	–
O=S1(=O)N(Cc2ccccc2)CCN1Cc1cccc(Oc2ccccc2)c1	> 10 µM	–
COc1ccc(Cn2cc(CN3CCN(C(=O)OC(C)(C)C)S3(=O)=O)nn2)cc1	9.8 µM	–
O=S1(=O)N(Cc2cccnc2)CCN1Cc1cccc(Oc2ccccc2)c1	8.1 µM	53 µM
COc1ccc(CN2CCNS2(=O)=O)cc1	> 10 µM	–
CCCCOc1ccc(CN2CCNS2(=O)=O)cc1	9.5 µM	–
COc1ccc(Cn2cc(CN3CCNS3(=O)=O)nn2)cc1	> 10 µM	–
O=S1(=O)NCCN1Cc1cccc(Cl)c1	> 10 µM	–

Source: ChEMBL document CHEMBL1833900, “Potent inhibition of Norwalk virus by cyclic sulfamide derivatives” (Bioorg Med Chem, 2011)
